# Results taken from the M2OR odorant receptor database.
# Key:
# Conditions in all cases: stereoisomer not certain
# OR5M3 (Homo sapiens) = molecular target: T1, OR5M3 (Homo sapiens) (UniProt Q8NGP4)
# T1 sequence (whole entry): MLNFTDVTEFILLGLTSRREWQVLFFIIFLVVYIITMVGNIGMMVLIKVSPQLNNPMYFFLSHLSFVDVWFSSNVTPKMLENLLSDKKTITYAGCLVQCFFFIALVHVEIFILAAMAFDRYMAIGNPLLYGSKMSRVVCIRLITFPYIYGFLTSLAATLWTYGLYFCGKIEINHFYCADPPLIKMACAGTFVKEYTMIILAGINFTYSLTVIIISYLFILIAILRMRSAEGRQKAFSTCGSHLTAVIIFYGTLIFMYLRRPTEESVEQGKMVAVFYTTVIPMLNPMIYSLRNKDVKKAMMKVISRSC
# In short: (§1)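 Transient luciferase assays in mammalian cell lines were common, though methods varied by source. The values come from published papers and their supplementary material, with extra details from the original authors when needed. Responsive refers to a measured signal the original authors judged statistically different from baseline, and non-responsive (inactive) to the remainder.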
# OR5M10 (Homo sapiens) = OR5M10 (Homo sapiens) (UniProt Q6IEU7)
# OR5M10 (Homo sapiens), sequence (Q6IEU7 whole entry): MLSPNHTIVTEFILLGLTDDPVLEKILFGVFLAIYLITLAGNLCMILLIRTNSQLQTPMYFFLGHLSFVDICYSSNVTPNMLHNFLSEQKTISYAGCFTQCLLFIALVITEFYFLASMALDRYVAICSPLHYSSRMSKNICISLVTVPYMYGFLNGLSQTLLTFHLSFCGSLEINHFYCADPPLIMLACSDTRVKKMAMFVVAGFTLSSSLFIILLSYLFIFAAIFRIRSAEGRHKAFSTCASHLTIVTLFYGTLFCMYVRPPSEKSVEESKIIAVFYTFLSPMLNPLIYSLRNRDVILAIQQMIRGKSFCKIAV
# In short: as §1
# OR5M11 (Homo sapiens) = OR5M11 (Homo sapiens) (UniProt Q96RB7)
# OR5M11 (Homo sapiens), sequence (Q96RB7 whole entry): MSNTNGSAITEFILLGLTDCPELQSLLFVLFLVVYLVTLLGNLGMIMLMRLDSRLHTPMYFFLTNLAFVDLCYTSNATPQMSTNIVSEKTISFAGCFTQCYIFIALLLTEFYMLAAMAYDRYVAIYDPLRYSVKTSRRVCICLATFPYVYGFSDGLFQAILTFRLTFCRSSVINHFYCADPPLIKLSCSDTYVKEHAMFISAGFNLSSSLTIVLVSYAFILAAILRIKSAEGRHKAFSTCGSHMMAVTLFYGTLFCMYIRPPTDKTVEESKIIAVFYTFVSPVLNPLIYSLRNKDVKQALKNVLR
# In short: as §1
# OR5M8 (Homo sapiens) = OR5M8 (Homo sapiens) (UniProt Q8NGP6)
# OR5M8 (Homo sapiens), sequence (Q8NGP6 whole entry): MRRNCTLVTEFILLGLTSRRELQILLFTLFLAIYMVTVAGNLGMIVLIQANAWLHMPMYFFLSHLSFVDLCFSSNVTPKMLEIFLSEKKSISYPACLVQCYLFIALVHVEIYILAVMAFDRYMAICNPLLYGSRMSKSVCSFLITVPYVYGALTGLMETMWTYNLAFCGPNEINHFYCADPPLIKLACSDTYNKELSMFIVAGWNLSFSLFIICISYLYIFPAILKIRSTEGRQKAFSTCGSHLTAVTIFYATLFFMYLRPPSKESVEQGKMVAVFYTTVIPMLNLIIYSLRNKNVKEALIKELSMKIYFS
# In short: as §1
# OR5M9 (Homo sapiens) = OR5M9 (Homo sapiens) (UniProt Q8NGP3)
# OR5M9 (Homo sapiens), sequence (Q8NGP3 whole entry): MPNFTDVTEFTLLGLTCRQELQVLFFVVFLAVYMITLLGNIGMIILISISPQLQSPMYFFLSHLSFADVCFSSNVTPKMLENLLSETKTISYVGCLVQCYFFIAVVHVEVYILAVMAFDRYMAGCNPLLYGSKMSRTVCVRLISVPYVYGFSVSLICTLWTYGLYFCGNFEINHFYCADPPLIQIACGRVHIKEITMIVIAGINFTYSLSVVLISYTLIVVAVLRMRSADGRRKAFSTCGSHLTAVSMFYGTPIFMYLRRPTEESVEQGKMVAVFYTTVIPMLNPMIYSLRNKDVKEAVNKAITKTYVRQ
# In short: as §1
# OR5P2 (Homo sapiens) = OR5P2 (Homo sapiens) (UniProt Q8WZ92)
# OR5P2 (Homo sapiens), sequence (Q8WZ92 whole entry): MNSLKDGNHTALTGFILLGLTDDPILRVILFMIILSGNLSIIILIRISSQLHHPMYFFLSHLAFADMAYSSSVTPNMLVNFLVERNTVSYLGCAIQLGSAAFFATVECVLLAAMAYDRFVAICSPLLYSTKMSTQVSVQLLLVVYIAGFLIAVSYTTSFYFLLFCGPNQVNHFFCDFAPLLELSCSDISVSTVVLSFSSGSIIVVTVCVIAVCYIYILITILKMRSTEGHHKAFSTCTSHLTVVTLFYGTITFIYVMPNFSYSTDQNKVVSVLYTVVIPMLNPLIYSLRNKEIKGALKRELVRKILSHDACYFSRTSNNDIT
# In short: as §1
# OR5M1 T295R M301I = test system: OR5M1 T295R M301I
# In short: as §1
# OR5M3 N3Y A156T = test system: OR5M3 N3Y A156T
# In short: as §1
# OR5MA L2F C311H = test system: OR5MA L2F C311H
# In short: as §1
# OR5MA L2F Q54H C311H = test system: OR5MA L2F Q54H C311H
# In short: as §1
# 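Also: active if original authors judged signal statistically different from baseline.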
structure (smiles),measurement,setting,value
Cc1ccc(O)c(C)c1,odorant receptor agonist call,OR5M3 (Homo sapiens),inactive
O=Cc1ccc2c(c1)OCO2,odorant receptor agonist call,OR5M3 (Homo sapiens),inactive
C=CCSSCC=C,odorant receptor agonist call,OR5M3 (Homo sapiens),inactive
SCc1ccco1,odorant receptor agonist call,OR5M3 (Homo sapiens),inactive
NCC(=O)c1ccccc1,odorant receptor agonist call,OR5M3 (Homo sapiens),inactive
CCOC(=O)Cc1ccccc1,odorant receptor agonist call,OR5M3 (Homo sapiens),inactive
Cc1c([N+](=O)[O-])c(C)c([N+](=O)[O-])c(C(C)(C)C)c1[N+](=O)[O-],odorant receptor agonist call,OR5M10 (Homo sapiens),inactive
same,odorant receptor agonist call,OR5M11 (Homo sapiens),inactive
same,odorant receptor agonist call,OR5M3 (Homo sapiens),inactive
same,odorant receptor agonist call,OR5M8 (Homo sapiens),inactive
same,odorant receptor agonist call,OR5M9 (Homo sapiens),inactive
same,odorant receptor agonist call,OR5P2 (Homo sapiens),inactive
COc1ccc(C=O)cc1,odorant receptor agonist call,OR5M3 (Homo sapiens),inactive
Cc1ccccc1O,odorant receptor agonist call,OR5M3 (Homo sapiens),inactive
CSSC,odorant receptor agonist call,OR5M3 (Homo sapiens),inactive
C=CCOC(=O)Cc1ccccc1,odorant receptor agonist call,OR5M1 T295R M301I,inactive
same,odorant receptor agonist call,OR5M10 (Homo sapiens),inactive
same,odorant receptor agonist call,OR5M11 (Homo sapiens),inactive
same,odorant receptor agonist call,OR5M3 (Homo sapiens),inactive
same,odorant receptor agonist call,OR5M3 N3Y A156T,inactive
same,odorant receptor agonist call,OR5M8 (Homo sapiens),inactive
same,odorant receptor agonist call,OR5M9 (Homo sapiens),inactive
same,odorant receptor agonist call,OR5MA L2F C311H,inactive
same,odorant receptor agonist call,OR5MA L2F Q54H C311H,inactive
same,odorant receptor agonist call,OR5P2 (Homo sapiens),inactive
C=CCc1ccc(OC)cc1,odorant receptor agonist call,OR5M3 (Homo sapiens),inactive
